In the library only some 6.4% were active in any assay of this set; here they are far more common.
GRIN3A LBD mod = binders of NR3A ligand-binding domain, primary screen, biophysical, differential scanning fluorimetry, uHTS; Glutamate receptor ionotropic, NMDA 3A (GRIN3A) ligand-binding domain; NR3A LBD differential scanning fluorimetry, Tm shift; 0% = protein alone, 100% = glycine-bound protein; Tm shift relative to glycine control, % at 25 µM; actives 2.5% (n = 340,000); AID 1259313, 2017;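 active = melting temperature shift of at least 10% of the positive control shift, at one fixed dose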
EBV gp42 inh = Epstein-Barr virus gp42 inhibitors, primary screen, biochemical, uHTS, fluorescence polarization; Fluorescence polarization binding assay, mP read-out; actives 0.42% (n = 220,000); inhibition, % (tested at 21.74 µM); AID 1085, 2008; Glycoprotein 42 (Epstein-Barr virus (strain AG876)), Q1HVG2; in the data active = inhibition above about 50%
Target sequence (Q1HVG2 whole entry, looked up): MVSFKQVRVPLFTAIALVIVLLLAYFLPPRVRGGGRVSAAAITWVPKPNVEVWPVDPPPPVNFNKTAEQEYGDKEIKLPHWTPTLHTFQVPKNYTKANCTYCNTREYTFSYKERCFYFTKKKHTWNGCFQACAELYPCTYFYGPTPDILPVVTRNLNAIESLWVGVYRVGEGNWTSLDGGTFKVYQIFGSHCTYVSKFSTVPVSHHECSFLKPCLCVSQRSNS
CHOP inh = inhibitors of CHOP promoter induction, primary screen, cell-based, unfolded protein response, luciferase reporter; CHO-K1 CHOP-promoter luciferase, tunicamycin-induced, 15-18 h; inhibition, % at 10 µM; actives 3.8% (n = 220,000);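 active = compounds that reduced the stress-induced luciferase reporter signal by more than about 70% of percent inhibition, limit read from the data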
Tb MetRS inh = T. brucei MetRS inhibitors, primary screen, biochemical, luminescence; inhibition, % at 11.9 µM; actives 0.4% (n = 360,000); purified T. brucei MetRS, ATP depletion, Kinase-Glo luminescence; methionyl-tRNA synthetase (Trypanosoma brucei brucei); AID 624268, 2012;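 active = inhibition above a per-plate cutoff of the control wells' mean inhibition plus 3 SD, cut at about 5.5% in these data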
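Test system: purified T. brucei MetRS enzyme. Also added: ATP, methionine and E. coli bulk tRNA substrates. Compound: 11.9 µM single point. Schedule: 15 min enzyme-compound preincubation, 2 h reaction, 10 min detection, 25 °C. Signal: luciferase luminescence of residual ATP, Kinase-Glo. Evaluation: percent inhibition versus plate control medians. Controls: DMSO wells, low control.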
WT yeast gro inh = growth inhibition of WT strain, primary screen, mitochondrial fusion inhibitor project, WT and mutant strains, chemical genetic | mitochondrial fusion phenotypic screen | actives 2.1% (n = 190,000) | inhibition, % at 10 µM | AID 1362, 2008; in the data active = inhibition above about 58%; tested in S. cerevisiae
MPTP block = mitochondrial permeability transition pore inhibitors, primary screen, biochemical, isolated mouse mitochondria, absorbance; Ca2+ swelling absorbance, 30 min; actives 1.4% (n = 360,000); inhibition, % at 10 µM;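 active = inhibition of 50% or more, scaled per plate between neutral and stimulator controls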
Large screens that a line does not name were inactive.

C=CCn1c(C)c(C(C)=O)c(N2CCN(C(c3ccccc3)c3ccccc3)CC2)nc1=S	WT yeast gro inh 72
Cc1ccnc(SCCn2c(N3CCC(C)CC3)nc3c2c(=O)[nH]c(=O)n3C)n1	GRIN3A LBD mod 13
Cc1ccc(CNC(=O)c2nnn(CC(=O)Nc3cc(C)cc(C)c3)c2N)cc1	GRIN3A LBD mod 20.2 (no result: EBV gp42 inh, CHOP inh, WT yeast gro inh)
O=C(N/N=C/c1ccc[nH]1)c1cc2ccccc2cc1O	GRIN3A LBD mod 11 (no result: EBV gp42 inh, CHOP inh, WT yeast gro inh)
CCOCCCNC(=O)C1CCC(CNS(=O)(=O)c2ccc(F)cc2)CC1 (stereo not drawn)	none
CCOc1ccccc1NC(=O)C1C(c2ccccc2)C1(Cl)Cl (stereo not drawn)	none (no result: GRIN3A LBD mod, EBV gp42 inh, CHOP inh, WT yeast gro inh)
COc1ccc(N2CCN(C(=O)CN3CCN(c4nc(-c5ccc(F)cc5)cs4)CC3)CC2)cc1	CHOP inh 80
NS(=O)(=O)c1ccc(NC(=O)CSc2nnc(Cc3cccs3)n2-c2ccccc2)cc1	GRIN3A LBD mod 10
CN(C)c1ccc(/C=N/NC(=O)CCc2nc3ccccc3[nH]2)cc1	none (no result: WT yeast gro inh)
Cc1ccc(CNC(=O)CCc2ccc(S(=O)(=O)NC3CCCCC3)cc2)cc1	none
CC(=O)Nc1ccc(NC(=O)c2ccc(Cl)c(S(=O)(=O)N3CCc4ccccc43)c2)cc1	GRIN3A LBD mod 13 (no result: EBV gp42 inh, CHOP inh, WT yeast gro inh)
COc1ccc(-n2nc(C(=O)N3CCN(Cc4ccc5c(c4)OCO5)CC3)c3ccccc3c2=O)cc1	none
COc1ccc(C(=O)/C=C/c2ccc(O)cc2)c(O)c1CC=C(C)C	GRIN3A LBD mod 15, CHOP inh 79, WT yeast gro inh 87
CC(C(=O)N(C1CC1)C1(C(=O)Nc2ccccc2)CCCC1)N1C(=O)c2ccccc2C1=O (stereo not drawn)	CHOP inh 74
COc1ccc([N+](=O)[O-])cc1NC1CCCCC1	GRIN3A LBD mod 15
NC(=O)C[n+]1cccc2ccccc21	none
COc1ccc(S(=O)(=O)N(C)CC(=O)NC2CCCCC2)cc1Cl	GRIN3A LBD mod 11
Cc1ccc(C(=O)N2CCCC2)cc1S(=O)(=O)N1CCCCC1	none (no result: EBV gp42 inh, CHOP inh, WT yeast gro inh)
CCCCn1nnc(NC(=O)c2ccc(-c3cccc(Cl)c3)o2)n1	none
Cc1cc(C)nc(NC(=O)c2ccc(COc3ccccc3Cl)cc2)c1	WT yeast gro inh 65
O=C(CNc1cccc2ccccc12)N/N=C/c1ccc(OC(=O)/C=C/c2ccco2)cc1	none
CCOc1ccccc1NC(=O)Nc1ccc2c(c1)CCC2	none (no result: EBV gp42 inh, CHOP inh, WT yeast gro inh)
CCOC(=O)Nc1n[nH]c(NC(=O)OCC)c1[N+](=O)[O-]	none
COc1ccc(C(=O)C(CN2CCOCC2)c2ccccc2)cc1F (stereo not drawn)	WT yeast gro inh 61 (no result: CHOP inh)
CCOC(=O)c1ccccc1NC(=O)c1ccc(F)cc1	none
O=C(c1ccc2ccccc2c1)N1CCN(c2ccc(C(F)(F)F)cn2)CC1	CHOP inh 88.7
Cc1ccsc1C(=O)OCC(=O)Nc1cccc(S(=O)(=O)N2CCCCC2)c1	none (no result: GRIN3A LBD mod, EBV gp42 inh, CHOP inh, WT yeast gro inh)
COC(=O)C1=CN(c2cc(C)cc(C)c2)C=C(C(=O)OC)C1c1ccc(OC)c(O)c1	none (no result: EBV gp42 inh, CHOP inh, WT yeast gro inh)
O=C(CSc1nnc(CCCN2C(=O)c3cccc4cccc(c34)C2=O)n1-c1ccccc1)NCCCO	GRIN3A LBD mod 13
COc1ccccc1/C=N\Nc1ccccc1[N+](=O)[O-]	none (no result: WT yeast gro inh)
O=C(Nc1ccc(Cl)cc1)Nc1ccc(-c2cnco2)cc1	GRIN3A LBD mod 37 (no result: EBV gp42 inh, CHOP inh, WT yeast gro inh)
Cc1cc(N/N=C/c2cccc(Cl)c2)nc(NCc2ccccc2)n1	GRIN3A LBD mod 15.2, WT yeast gro inh 82.1
Cc1cccc(C)c1NC(=O)Nc1cccs1	none
Cc1ccnc(NS(=O)(=O)c2ccc(N3C(=O)c4c(Cl)c(Cl)c(Cl)c(Cl)c4C3=O)cc2)n1	GRIN3A LBD mod 28
CC(=O)c1ccc(S(=O)(=O)N2CCN(c3nn(C)c(=O)n(C)c3=O)CC2)cc1	none (no result: EBV gp42 inh, CHOP inh, WT yeast gro inh)
O=S(=O)(c1ccc(F)cc1)N1CCN(C(=S)NCC2CCCO2)CC1 (stereo not drawn)	none (no result: EBV gp42 inh, CHOP inh, WT yeast gro inh)
Cc1cc(C)cc(NCc2cc(=O)oc3cc(-c4ccccc4)c(O)cc23)c1	CHOP inh 103
O=C(CCC1CCCCC1)NCCS(=O)(=O)N1CCN(c2ccc(F)cc2)CC1	GRIN3A LBD mod 14 (no result: EBV gp42 inh, CHOP inh, WT yeast gro inh)
COc1cc(/C=N/NC(=O)C(=O)N2CCCC2)ccc1O	none
CCN(CC(=O)Nc1sc2c(c1C#N)CCCC2)Cc1nc2ccccc2c(=O)[nH]1	none
Cc1ccc(C)c(Cn2nnc3c(=O)[nH]c(C4CCN(S(=O)(=O)c5ccc(S(=O)(=O)NC6CC6)cc5)CC4)nc32)c1	GRIN3A LBD mod 12 (no result: EBV gp42 inh, CHOP inh, WT yeast gro inh)
COc1ccc(Cc2nc(C(=O)Nc3ccccc3)cs2)cc1	none (no result: WT yeast gro inh)
C/C(=N/Nc1ccnc2cc(Cl)ccc12)c1ccc(O)cc1	GRIN3A LBD mod 14 (no result: EBV gp42 inh, CHOP inh, WT yeast gro inh)
NC(=O)c1ncn([C@@H]2O[C@H](CNCc3cccc4c3sc3ccccc34)[C@@H](O)[C@H]2O)n1	none (no result: EBV gp42 inh, CHOP inh, WT yeast gro inh)
COc1ccc(OC)c(/C=N\NC(=O)c2cc3c(ccc4ccccc43)o2)c1	GRIN3A LBD mod 22.5 (no result: EBV gp42 inh, CHOP inh, WT yeast gro inh)
CCn1nc(-c2ccccc2)c2nc3ccccc3nc21	EBV gp42 inh 93
CC(C)c1ccc(-c2noc(C3CCCN(C(=O)c4ccc(F)cc4F)C3)n2)cc1 (stereo not drawn)	WT yeast gro inh 72.3
Cc1ccc(CNC(=O)CSCc2cccc(F)c2)cc1	none
COc1ccc2cc3c(N)nn(C(=O)Cc4ccc(Cl)cc4)c3nc2c1	CHOP inh 83
CSCCC(NS(=O)(=O)c1ccccc1F)C(=O)N1CCCCCC1 (stereo not drawn)	none (no result: EBV gp42 inh, CHOP inh, WT yeast gro inh)
CCCCCC(=O)N1C[C@H](n2cc(COC(=O)c3ccccc3)nn2)[C@@H](O)C[C@@H]1c1ccccc1	none (no result: GRIN3A LBD mod, EBV gp42 inh, CHOP inh, WT yeast gro inh)
COc1ccc2nc(NC(=O)CSc3nccc(C)n3)sc2c1	none
Cc1c(NC(=O)CN2C(=O)NC(C)(c3ccccc3)C2=O)c(=O)n(-c2ccccc2)n1C (stereo not drawn)	CHOP inh 82.4
Cc1cccc(C(=O)Nc2ccc(C(=O)N/N=C/c3ccc4c(c3)OCO4)cc2)c1	GRIN3A LBD mod 24.3 (no result: EBV gp42 inh, CHOP inh, WT yeast gro inh)
COC/C=C/C1=CC2=CC(=O)C(C)(OC(=O)c3cnc4ccccc4n3)C(=O)C2=CN1Cc1ccco1 (stereo not drawn)	none (no result: EBV gp42 inh, CHOP inh, WT yeast gro inh)
CC(=O)c1c(OC(=O)c2ccccc2Br)ccc2c(C)cc(=O)oc12	GRIN3A LBD mod 13.1
Oc1ccc(/C=N/N2CCN(C3c4ccccc4-c4ccccc43)CC2)cc1	none (no result: WT yeast gro inh)
